The results in this text go back to ChEMBL document CHEMBL4393654, “Discovery and Early Clinical Development of an Inhibitor of 5-Lipoxygenase Activating Protein (AZD5718) for Treatment of Coronary Artery Disease” (J Med Chem, 2019).

Calls of active or inactive are those of the source. The rule behind the calls is not given here. Some results are limits rather than exact numbers.

Data set [1] in a line: Toxicity in conscious telemetered Beagle dog assessed as vomiting. Also noted: species or system Canis lupus familiaris. The note with it: in vivo.
In a further data set the target is Bile salt export pump (Homo sapiens, UniProt O95342). Description: Inhibition of recombinant human BSEP expressed in baculovirus infected Sf21 insect cell vesicles assessed as reduction in NBD-taurocholate uptake by fluorescence assay. It counts as ADME.
A short description of data set [2]: Oral bioavailability in rat at 2.5 umol/kg. The conditions noted are these: in vivo. It counts as ADME, organism-based.
A short description of data set [3]: Cardiotoxicity in dog assessed as effect on cardiac function measured up to 28 days during compound dosing. In kind it is toxicity, Canis lupus familiaris. The conditions noted are these: in vivo, 672 h.
Data set [4] is described as follows: Cardiotoxicity in dog assessed as effect on histopathological changes measured up to 28 days during compound dosing. In kind it is toxicity, Canis lupus familiaris. The note with it: in vivo, 672 h.
The nature of data set [5]: Cardiotoxicity in rat assessed as effect on histopathological changes measured up to 28 days during compound dosing. The note with it: in vivo, 672 h. It counts as toxicity.
The nature of data set [6]: Half life in human at 60 to 1200 mg, po administered as single dose. It counts as ADME, organism-based. The conditions noted are these: in vivo.
A short description of data set [7]: Cardiotoxicity in rat assessed as effect on cardiac function measured up to 28 days during compound dosing. It counts as toxicity. The note with it: in vivo, 672 h.
The nature of data set [8]: Cardiotoxicity in conscious telemetered Beagle dog assessed as effect on arterial blood pressure at 0.5 to 30 mg/kg administered as single iv infusion for 2 hrs measured up to 48 hrs post dose by telemetry. It counts as toxicity, organism-based, Canis lupus familiaris. The note with it: in vivo. Put shortly:
(§1)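 Conscious beagle dogs were given the compound by intravenous infusion. Infusion was set to reach a target plasma concentration 100-fold above the predicted free human Cmax at the therapeutic dose, and cardiovascular parameters were recorded.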

A short description of data set [9]: Volume of distribution at steady state in rat at 1 umol/kg, iv. In kind it is ADME. The note with it: in vivo, read-out: Vdss.
Data set [10] concerns Cytochrome P450. Description: Drug metabolism in human hepatocytes assessed as CYP450-mediated phase-2 glucuronidation/oxidation at 4 uM measured after 120 mins by LC-MS/MS analysis. In kind it is ADME, cell-based, Hepatocyte. The conditions noted are these: 2 h.
The nature of data set [11]: Cardiotoxicity in conscious telemetered Beagle dog assessed as effect on lead 2 electrocardiogram at 0.5 to 30 mg/kg administered as single iv infusion for 2 hrs measured up to 48 hrs post dose by telemetry. It counts as toxicity, organism-based, Canis lupus familiaris. The conditions noted are these: in vivo. Put shortly: as §1
Data set [12] is described as follows: Cardiotoxicity in conscious telemetered Beagle dog assessed as effect on heart rate at 0.5 to 30 mg/kg administered as single iv infusion for 2 hrs measured up to 48 hrs post dose by telemetry. In kind it is toxicity, organism-based, Canis lupus familiaris. The conditions noted are these: in vivo. Put shortly: as §1
The target in data set [13] is Voltage-dependent T-type calcium channel subunit alpha-1H (Homo sapiens, UniProt O95180). Put plainly: Inhibition of human Cav3.2 by Ion-work electrophysiology assay.
A short description of data set [14]: Oral bioavailability in Beagle dog at 4.2 umol/kg. In kind it is ADME, organism-based, Canis lupus familiaris. The note with it: in vivo.
Data set [15] addresses Solute carrier organic anion transporter family member 1B1 (Homo sapiens, UniProt Q9Y6L6). Put plainly: […] at recombinant human OATP1B1 expressed in HEK293 cells assessed as reduction in pivastatin uptake. It counts as ADME, cell-based.
Data set [16] can be described thus: Clearance in rat at 2 umol/kg, iv. In kind it is ADME. The note with it: in vivo.
Data set [17] can be described thus: Volume of distribution at steady state in rat at 2 umol/kg, iv. In kind it is ADME. The conditions noted are these: in vivo, read-out: Vdss.
Data set [18] in a line: Half life in rat at 2 umol/kg, iv. In kind it is ADME. The conditions noted are these: in vivo.
Data set [19] in a line: Oral bioavailability in rat at 2.8 umol/kg. The conditions noted are these: in vivo. In kind it is ADME, organism-based.
Data set [20] concerns Cytochrome P450. Put plainly: Drug metabolism in human hepatocytes assessed as CYP450-mediated phase-2 glucuronidation/ketone reduction at 4 uM measured after 120 mins by LC-MS/MS analysis. It counts as ADME, cell-based, Hepatocyte. The note with it: 2 h.
For a further data set, the system named is THP-1. Put plainly: Cytotoxicity against human THP1 cells assessed as reduction in cell viability measured after 48 hrs by resazurin assay. In kind it is cell-based. The note with it: THP-1, 48 h.
The next data set deals with HepG2. Description: Cytotoxicity against human HepG2 cells assessed as reduction in ATP depletion in presence of glucose/galactose. In kind it is cell-based.
In data set [21] the target is T1, Arachidonate 5-lipoxygenase-activating protein (Homo sapiens) (UniProt P20292).
T1 sequence (whole entry): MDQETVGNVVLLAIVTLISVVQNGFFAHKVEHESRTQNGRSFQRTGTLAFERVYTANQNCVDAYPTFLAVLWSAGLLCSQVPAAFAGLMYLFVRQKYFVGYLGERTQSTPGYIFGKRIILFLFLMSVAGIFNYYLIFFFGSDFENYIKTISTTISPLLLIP
Put plainly: Inhibition of FLAP in human whole blood assessed as reduction in calcium ionophore-stimulated LTB4 production preincubated for 4 hrs followed by calcium ionophore stimulation and measured after 20 mins by EIA. In kind it is tissue-based. Put shortly: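 Fresh human whole blood was incubated with compound for 4 h, then stimulated with calcium ionophore, and LTB4 production was measured as the 5-LO pathway read-out. IC50 was also converted to a free value: IC50 × (Fu/100), where Fu = 100 − human plasma protein binding (%).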

For a further data set, the species on record is Homo sapiens. Description: Selectivity ratio of compound effect on activity at COX1 in human whole blood to IC50 for FLAP in human whole blood.
Data set [22] has as its target Prostaglandin G/H synthase 1 (Homo sapiens) (UniProt P23219). Description: Activity at COX1 in human whole blood assessed as effect on […] production by EIA. In kind it is tissue-based.
A short description of data set [23]: Volume of distribution at steady state in Beagle dog at 1 umol/kg, iv. It counts as ADME, Canis lupus familiaris. The conditions noted are these: in vivo, read-out: Vdss.
Data set [24] in a line: Clearance in Beagle dog at 1 umol/kg, iv. In kind it is ADME, Canis lupus familiaris. The conditions noted are these: in vivo.
Data set [25] addresses T2, Arachidonate 5-lipoxygenase-activating protein (Homo sapiens, UniProt P20292).
T2 sequence (P20292 whole entry): T1 sequence (whole entry)
Description: Inhibition of [3H]MK0591 binding to human FLAP expressed in […] cell membranes measured after 60 to 80 mins by microbeta scintillation counting method.

The target in data set [26] is T3, Prostaglandin G/H synthase 2 (Homo sapiens) (UniProt P35354).
T3 sequence (whole entry): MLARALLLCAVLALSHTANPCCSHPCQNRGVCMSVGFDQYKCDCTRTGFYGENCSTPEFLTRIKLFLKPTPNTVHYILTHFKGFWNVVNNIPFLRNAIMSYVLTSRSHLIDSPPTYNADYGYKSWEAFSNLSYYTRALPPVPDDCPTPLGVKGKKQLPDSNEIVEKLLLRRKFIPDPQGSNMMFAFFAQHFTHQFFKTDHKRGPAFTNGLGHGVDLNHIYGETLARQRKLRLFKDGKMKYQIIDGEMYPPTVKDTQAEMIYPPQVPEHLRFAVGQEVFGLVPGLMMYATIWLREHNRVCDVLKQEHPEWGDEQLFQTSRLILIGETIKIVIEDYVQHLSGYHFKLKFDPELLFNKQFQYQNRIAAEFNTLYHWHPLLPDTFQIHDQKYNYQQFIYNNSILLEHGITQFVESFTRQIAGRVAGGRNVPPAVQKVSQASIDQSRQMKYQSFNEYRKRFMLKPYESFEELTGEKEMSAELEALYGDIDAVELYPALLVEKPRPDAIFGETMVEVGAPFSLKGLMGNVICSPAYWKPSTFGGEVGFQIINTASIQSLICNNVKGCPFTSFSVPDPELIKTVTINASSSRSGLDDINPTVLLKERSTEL
Description: Activity at COX2 in human whole blood assessed as effect on LPS-induced PGE2 production preincubated for 15 mins followed by LPS-stimulation and measured after overnight incubation by EIA. It counts as tissue-based.

Data set [27] can be described thus: Oral bioavailability in rat at 2 umol/kg. In kind it is ADME, organism-based. The conditions noted are these: in vivo.
For data set [28], the system named is Cytochrome P450. Description: Drug metabolism in human hepatocytes assessed as CYP450-mediated oxidation at 4 uM measured after 120 mins by LC-MS/MS analysis. In kind it is ADME, cell-based, Hepatocyte. The conditions noted are these: 2 h.
A short description of data set [29]: Half life in Beagle dog at 1 umol/kg, iv. The note with it: in vivo. It counts as ADME, Canis lupus familiaris.

Chain of Voltage-dependent T-type calcium channel subunit alpha-1H (O95180 whole entry): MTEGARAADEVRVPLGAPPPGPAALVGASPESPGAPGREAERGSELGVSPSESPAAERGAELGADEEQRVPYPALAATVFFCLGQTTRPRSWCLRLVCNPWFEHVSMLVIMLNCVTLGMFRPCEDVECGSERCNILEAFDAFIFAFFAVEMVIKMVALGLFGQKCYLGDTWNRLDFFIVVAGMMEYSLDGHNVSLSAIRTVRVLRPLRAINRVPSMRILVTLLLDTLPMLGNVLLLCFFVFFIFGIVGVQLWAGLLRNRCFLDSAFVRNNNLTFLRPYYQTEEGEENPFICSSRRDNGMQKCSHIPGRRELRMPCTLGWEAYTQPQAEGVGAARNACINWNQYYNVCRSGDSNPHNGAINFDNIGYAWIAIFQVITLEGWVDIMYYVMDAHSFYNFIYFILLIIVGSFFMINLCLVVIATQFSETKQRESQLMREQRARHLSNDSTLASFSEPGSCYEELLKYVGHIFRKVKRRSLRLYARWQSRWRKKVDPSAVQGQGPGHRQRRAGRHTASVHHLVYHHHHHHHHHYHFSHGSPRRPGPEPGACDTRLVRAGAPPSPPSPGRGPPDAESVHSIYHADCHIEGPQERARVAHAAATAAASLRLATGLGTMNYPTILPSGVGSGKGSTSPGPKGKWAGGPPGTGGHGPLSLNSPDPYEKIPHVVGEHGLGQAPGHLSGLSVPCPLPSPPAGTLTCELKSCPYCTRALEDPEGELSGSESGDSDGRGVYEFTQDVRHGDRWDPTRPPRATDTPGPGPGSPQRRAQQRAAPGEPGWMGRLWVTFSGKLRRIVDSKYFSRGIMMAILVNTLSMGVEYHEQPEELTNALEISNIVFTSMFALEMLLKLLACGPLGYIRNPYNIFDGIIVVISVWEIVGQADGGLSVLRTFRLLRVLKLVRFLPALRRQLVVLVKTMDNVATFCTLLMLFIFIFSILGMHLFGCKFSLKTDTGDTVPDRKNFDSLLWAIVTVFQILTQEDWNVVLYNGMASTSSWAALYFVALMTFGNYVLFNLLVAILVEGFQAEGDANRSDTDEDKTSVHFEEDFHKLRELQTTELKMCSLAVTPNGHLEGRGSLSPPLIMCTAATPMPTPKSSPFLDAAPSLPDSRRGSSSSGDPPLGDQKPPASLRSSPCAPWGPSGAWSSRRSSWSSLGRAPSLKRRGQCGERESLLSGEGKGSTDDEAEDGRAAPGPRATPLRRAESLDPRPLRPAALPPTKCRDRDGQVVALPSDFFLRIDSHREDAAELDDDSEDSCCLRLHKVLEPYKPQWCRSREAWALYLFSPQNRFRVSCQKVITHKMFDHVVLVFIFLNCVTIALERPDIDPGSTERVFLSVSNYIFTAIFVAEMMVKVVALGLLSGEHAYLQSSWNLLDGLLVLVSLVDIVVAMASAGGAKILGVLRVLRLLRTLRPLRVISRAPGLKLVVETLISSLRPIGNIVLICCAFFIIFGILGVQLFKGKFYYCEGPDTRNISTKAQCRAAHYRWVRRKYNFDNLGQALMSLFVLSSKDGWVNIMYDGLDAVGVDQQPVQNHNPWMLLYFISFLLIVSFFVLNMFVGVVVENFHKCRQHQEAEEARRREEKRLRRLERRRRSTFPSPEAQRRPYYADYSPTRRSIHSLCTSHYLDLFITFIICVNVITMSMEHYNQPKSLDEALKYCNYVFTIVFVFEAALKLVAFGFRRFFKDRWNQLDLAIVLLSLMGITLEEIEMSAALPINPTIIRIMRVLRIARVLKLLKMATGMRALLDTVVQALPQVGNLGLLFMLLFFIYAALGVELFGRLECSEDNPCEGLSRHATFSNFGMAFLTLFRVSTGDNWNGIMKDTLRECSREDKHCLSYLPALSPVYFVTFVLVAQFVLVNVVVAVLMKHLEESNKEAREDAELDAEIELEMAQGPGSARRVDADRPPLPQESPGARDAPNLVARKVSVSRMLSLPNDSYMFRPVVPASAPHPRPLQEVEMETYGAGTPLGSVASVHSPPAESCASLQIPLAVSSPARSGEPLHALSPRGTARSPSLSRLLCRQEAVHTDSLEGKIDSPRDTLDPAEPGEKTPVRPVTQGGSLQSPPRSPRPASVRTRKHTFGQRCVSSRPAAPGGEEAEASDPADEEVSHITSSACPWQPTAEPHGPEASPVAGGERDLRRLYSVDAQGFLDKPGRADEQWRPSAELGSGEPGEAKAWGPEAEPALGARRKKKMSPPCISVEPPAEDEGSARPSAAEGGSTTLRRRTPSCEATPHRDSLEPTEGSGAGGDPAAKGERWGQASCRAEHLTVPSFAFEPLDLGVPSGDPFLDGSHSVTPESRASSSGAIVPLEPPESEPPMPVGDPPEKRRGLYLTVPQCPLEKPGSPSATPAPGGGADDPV
Chain of Solute carrier organic anion transporter family member 1B1 (Q9Y6L6 whole entry): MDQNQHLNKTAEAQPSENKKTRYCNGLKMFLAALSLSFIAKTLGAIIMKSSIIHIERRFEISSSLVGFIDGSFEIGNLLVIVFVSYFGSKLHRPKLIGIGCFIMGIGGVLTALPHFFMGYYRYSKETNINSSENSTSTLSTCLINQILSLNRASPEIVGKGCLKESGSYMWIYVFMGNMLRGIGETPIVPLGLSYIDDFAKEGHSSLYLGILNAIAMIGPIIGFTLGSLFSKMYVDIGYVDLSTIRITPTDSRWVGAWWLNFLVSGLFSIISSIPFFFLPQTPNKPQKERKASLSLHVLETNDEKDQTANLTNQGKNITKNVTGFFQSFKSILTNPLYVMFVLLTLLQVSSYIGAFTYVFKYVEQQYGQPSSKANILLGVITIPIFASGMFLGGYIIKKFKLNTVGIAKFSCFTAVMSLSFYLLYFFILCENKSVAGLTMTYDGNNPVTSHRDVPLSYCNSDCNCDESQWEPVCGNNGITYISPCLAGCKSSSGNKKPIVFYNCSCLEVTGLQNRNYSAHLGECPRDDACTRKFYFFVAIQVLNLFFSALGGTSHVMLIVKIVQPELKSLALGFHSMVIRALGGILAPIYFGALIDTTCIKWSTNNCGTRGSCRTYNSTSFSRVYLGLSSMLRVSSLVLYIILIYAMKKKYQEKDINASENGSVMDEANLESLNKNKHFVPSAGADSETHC
Chain of Prostaglandin G/H synthase 1 (Homo sapiens) (P23219 whole entry): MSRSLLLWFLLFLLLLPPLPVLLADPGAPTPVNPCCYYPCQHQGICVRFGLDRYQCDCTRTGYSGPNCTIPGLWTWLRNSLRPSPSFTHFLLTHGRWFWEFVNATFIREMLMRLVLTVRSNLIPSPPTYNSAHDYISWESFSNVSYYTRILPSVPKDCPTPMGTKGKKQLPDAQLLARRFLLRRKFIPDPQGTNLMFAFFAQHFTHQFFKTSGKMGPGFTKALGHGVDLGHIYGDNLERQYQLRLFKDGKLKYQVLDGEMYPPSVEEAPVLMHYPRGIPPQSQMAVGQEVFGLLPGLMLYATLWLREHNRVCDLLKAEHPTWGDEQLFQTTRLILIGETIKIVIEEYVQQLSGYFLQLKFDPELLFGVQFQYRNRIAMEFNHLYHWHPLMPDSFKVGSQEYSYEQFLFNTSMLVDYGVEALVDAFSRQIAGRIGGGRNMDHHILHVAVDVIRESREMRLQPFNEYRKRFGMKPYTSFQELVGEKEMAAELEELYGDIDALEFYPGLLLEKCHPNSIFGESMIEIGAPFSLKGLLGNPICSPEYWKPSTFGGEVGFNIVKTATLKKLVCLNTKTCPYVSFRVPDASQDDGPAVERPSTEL
Chain of Bile salt export pump (O95342 whole entry): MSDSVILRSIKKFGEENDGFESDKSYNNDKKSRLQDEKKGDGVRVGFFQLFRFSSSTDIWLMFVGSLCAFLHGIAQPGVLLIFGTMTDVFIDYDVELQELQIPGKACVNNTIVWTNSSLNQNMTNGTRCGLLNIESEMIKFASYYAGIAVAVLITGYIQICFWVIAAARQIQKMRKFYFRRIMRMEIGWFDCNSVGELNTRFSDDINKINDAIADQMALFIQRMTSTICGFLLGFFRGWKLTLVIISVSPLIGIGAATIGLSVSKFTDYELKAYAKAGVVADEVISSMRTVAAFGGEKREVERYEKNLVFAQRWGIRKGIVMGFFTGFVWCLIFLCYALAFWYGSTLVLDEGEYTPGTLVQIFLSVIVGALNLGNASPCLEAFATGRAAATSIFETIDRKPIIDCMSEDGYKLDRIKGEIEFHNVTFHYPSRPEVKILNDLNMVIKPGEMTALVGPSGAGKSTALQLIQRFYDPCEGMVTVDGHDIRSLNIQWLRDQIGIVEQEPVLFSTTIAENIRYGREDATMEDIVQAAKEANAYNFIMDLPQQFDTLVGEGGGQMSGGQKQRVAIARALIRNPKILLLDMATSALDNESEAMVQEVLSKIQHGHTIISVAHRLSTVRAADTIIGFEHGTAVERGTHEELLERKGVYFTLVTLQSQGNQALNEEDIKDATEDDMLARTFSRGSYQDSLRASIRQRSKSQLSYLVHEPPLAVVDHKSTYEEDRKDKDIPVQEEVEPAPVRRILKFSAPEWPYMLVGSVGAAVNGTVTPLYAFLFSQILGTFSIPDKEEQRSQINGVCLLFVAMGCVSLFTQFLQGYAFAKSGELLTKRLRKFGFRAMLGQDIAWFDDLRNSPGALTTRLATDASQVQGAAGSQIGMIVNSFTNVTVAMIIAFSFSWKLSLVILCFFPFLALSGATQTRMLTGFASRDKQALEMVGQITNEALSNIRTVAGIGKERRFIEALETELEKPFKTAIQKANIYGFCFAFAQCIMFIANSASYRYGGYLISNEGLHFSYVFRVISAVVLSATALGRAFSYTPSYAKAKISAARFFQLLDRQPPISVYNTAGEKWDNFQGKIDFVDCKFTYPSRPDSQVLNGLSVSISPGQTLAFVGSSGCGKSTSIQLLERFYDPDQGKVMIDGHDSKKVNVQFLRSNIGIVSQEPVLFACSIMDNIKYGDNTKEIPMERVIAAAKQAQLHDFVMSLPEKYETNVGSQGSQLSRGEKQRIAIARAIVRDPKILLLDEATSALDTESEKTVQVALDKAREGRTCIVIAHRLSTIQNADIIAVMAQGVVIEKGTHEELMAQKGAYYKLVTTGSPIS

The IC50 is the concentration at which inhibition is half-maximal. By bioavailability is commonly meant dose-corrected exposure relative to a reference, in per cent. Read a high bioavailability as much systemic uptake. For orientation: half-life means the time in which the quantity being followed falls by half. As for `Cc1cc(-c2ccc(C(=O)[C@@H]3CCCC[C@H]3C(=O)Nc3cnn4c3C(=O)NCC4)cc2)[nH]n1`, the Activity entry in [1], in data set [3], in data set [4], in [5], in data set [7] and in data set [8] was “Non-Toxic” in each case. Moreover, the Activity entry in data set [11] and in data set [12] was “Non-Toxic” in each case. In addition, the concentration for half-maximal inhibition (IC50) on Bile salt export pump was 74 to 340 µM; in data set [13], more than 32 µM. Further, the bioavailability in data set [2] was 14%. Besides, the half-life in [6] is 720 min. Further, the Vd in data set [9] is 1.1 L/kg. In the data set on Cytochrome P450 [10], the Drug metabolism entry is reported as “Metabolite_Detected”.
A word on the clearance: it is the rate of elimination divided by the concentration. With `Cc1cc(-c2ccc(C(=O)[C@@H]3CCCC[C@H]3C(=O)Nc3cnn(C)c3S(N)(=O)=O)cc2)[nH]n1`, the bioavailability was 65% in data set [14] and 14% in data set [19]. Further, in data set [1], the Activity entry is listed as “Toxic”. The IC50 is 2500 nM in data set [15] and more than 32 µM in data set [13]. In addition, the clearance in data set [16] worked out at 10 mL/min/kg. For the same molecule, the Vd in data set [17] was 1.3 L/kg. In addition, in data set [18], the half-life was 174 min. The Drug metabolism result with Cytochrome P450 [20] was “Metabolite_Detected”.
Regarding `Cc1cc(-c2ccc(C(=O)[C@@H]3CCCC[C@H]3C(=O)Nc3cnn(C)c3C(=O)NOC(C)(C)C)cc2)[nH]n1`, the half-inhibitory concentration (IC50) with THP-1 is more than 250 µM; with HepG2, more than 250 µM; in data set [15] it was 1400 nM; in data set [25], 5.8 nM. Also, the fIC50 in data set [21] was 1.6 nM. Further, the Selectivity ratio in the data set filed under Homo sapiens was more than 100. In addition, the outcome in [22] and in data set [26] was inactive. The Vd in data set [23] stood at 0.4 L/kg; in [9] it was 0.18 L/kg. The molecule further had a clearance in data set [24] of 2 mL/min/kg. In addition, the bioavailability in [27] is 12%. The Drug metabolism entry in the data set with Cytochrome P450 [28] is “Metabolite_Detected”. The same molecule gave a half-life in data set [29] of 420 min.
